Assay results reported in ChEMBL document CHEMBL2146426, “Antitubercular nitrofuran isoxazolines with improved pharmacokinetic properties” (Bioorg Med Chem, 2012).
≈ marks a conversion by molar mass, not a printed value.

Tests used:
[1] = Solubility of the compound at pH 7.4 after 18 hrs by UV spectrometry; format: physicochemical; conditions: buffer, pH 7.4
Procedure, shortened: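 10 mM DMSO stocks diluted 100-fold in system solution buffer pH 7.4 and held 18 h at room temperature. Filtered, diluted 1:1 with isopropanol and measured by UV (230–500 nm). Compared against a 600-fold diluted reference in buffer/isopropanol. Triplicates.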

[2] = Plasma protein binding in mouse at 10 uM after 4 hrs by LC/MS analysis; format: ADME, cell-free; conditions: read-out: PPB (converted)
Procedure, shortened: (§1)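 Compound at 10 µM (0.1% DMSO) in mouse or human plasma. Rapid equilibrium dialysis (MWCO 8K) against DPBS pH 7.4, 4 h at 37°C with orbital shaking. Both chambers matrix-matched, precipitated with acetonitrile containing warfarin internal standard, quantified by LC–MS. %Free = buffer/plasma × 100; %Bound = 100 − %Free.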

[3] = Plasma protein binding in human at 10 uM after 4 hrs by LC/MS analysis; format: ADME, cell-free; conditions: read-out: PPB (converted); procedure, shortened: as §1
Staphylococcus aureus = experiment: Antibacterial activity against Staphylococcus aureus ATCC 29213 after overnight incubation by microbroth dilution technique; format: functional
Procedure, shortened: (§2)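 Two-fold serial broth dilutions per CLSI; inoculum about 10^5 CFU/mL; top final drug concentration 200 µg/mL; incubated aerobically overnight at 37°C. MIC read visually as the lowest concentration with no visible growth.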

Streptococcus pyogenes = experiment: Antibacterial activity against Streptococcus pyogenes ATCC 700294 after overnight incubation by microbroth dilution technique; format: functional; procedure, shortened: as §2
Streptococcus pneumoniae = experiment: Antibacterial activity against Streptococcus pneumoniae DAW27 after overnight incubation by microbroth dilution technique; format: functional; procedure, shortened: as §2
Enterococcus faecalis = experiment: Antibacterial activity against Enterococcus faecalis ATCC 3186 after overnight incubation by microbroth dilution technique; format: functional; procedure, shortened: as §2
Bacillus subtilis = experiment: Antibacterial activity against Bacillus subtilis ATCC 23857 after overnight incubation by microbroth dilution technique; format: functional
Procedure, shortened: (§3)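 Non-mycobacterial strains: two-fold serial dilutions in broth by CLSI microbroth dilution. Inoculum about 10^5 cfu/mL; top final drug concentration 200 µg/mL. Aerobic incubation at 37°C overnight. MIC read visually as the lowest concentration with no visible growth.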

Bacillus anthracis = experiment: Antibacterial activity against Bacillus anthracis Sterne 34F2 after overnight incubation by microbroth dilution technique; format: functional; procedure, shortened: as §3
Escherichia coli = experiment: Antibacterial activity against Escherichia coli K12 after overnight incubation by microbroth dilution technique; format: functional; conditions: K-12; procedure, shortened: as §3
[4] = Cmax in Sprague-Dawley rat at 10 mg/kg, iv; format: ADME, organism-based; set-up: dose 10 mg/kg, route intravenous; conditions: in vivo
Procedure, shortened: (§4)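 Rats, n=5, given 10 mg/kg IV via femoral vein catheter. Vehicle was 2% ethanol/saline or 30% DMSO/30% propylene glycol/20% PEG 3000/20% saline, depending on compound. Plasma sampled 0–48 h and urine collected in intervals to 48 h; both assayed by LC-MS/MS after acetonitrile precipitation. Non-compartmental analysis: CL = dose/AUC0-∞; fe = cumulative unchanged urinary amount/dose.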

[5] = AUC (0 to infinity) in Sprague-Dawley rat at 10 mg/kg, iv; format: ADME, organism-based; set-up: time infinity, dose 10 mg/kg, route intravenous; conditions: plasma; procedure, shortened: as §4
[6] = Half life in Sprague-Dawley rat at 10 mg/kg, iv; format: ADME, organism-based; set-up: dose 10 mg/kg, route intravenous; conditions: in vivo; procedure, shortened: as §4
[7] = Clearance in Sprague-Dawley rat at 10 mg/kg, iv; format: ADME, organism-based; set-up: dose 10 mg/kg, route intravenous; conditions: in vivo; procedure, shortened: as §4
[8] = Volume of distribution in Sprague-Dawley rat at 10 mg/kg, iv; format: ADME, organism-based; set-up: dose 10 mg/kg, route intravenous; conditions: in vivo; procedure, shortened: as §4
[9] = Drug excretion in Sprague-Dawley rat urine at 10 mg/kg, iv; format: ADME, organism-based; set-up: dose 10 mg/kg, route intravenous; conditions: read-out: Drug excretion; procedure, shortened: as §4
Rattus norvegicus [10] = experiment: Oral bioavailability in Sprague-Dawley rat at 100 mg/kg; format: ADME, organism-based; conditions: in vivo
Procedure, shortened: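 Fasted rats, n=5, dosed 100 mg/kg by oral gavage. Vehicle was 2% methanol, 60:40 PEG 3000/water or 10% vitamin E TPGS, depending on compound. Plasma sampled to 48 h and assayed by LC-MS/MS. F = (AUCoral×DoseIV)/(AUCIV×Doseoral), referenced to 10 mg/kg IV.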

Vero = experiment: Cytotoxicity against african green monkey Vero cells after 72 hrs by MTT assay; format: cell-based; conditions: Chlorocebus sabaeus
Procedure, shortened: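 Vero cells in DMEM with 10% FBS, seeded at ~10% confluency and left to adhere overnight. Two-fold serial dilutions applied for 72 h at 37°C, 5% CO2. MTT read-out at 570 nm after overnight solubilization.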

Rattus norvegicus [11] = experiment: Toxicity in Sprague-Dawley rat assessed as seizures at 10 mg/kg, iv; format: organism-based; set-up: dose 10 mg/kg, route intravenous; conditions: in vivo
Procedure, shortened: (§5)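 Observed during rat IV pharmacokinetic study (n=5). Single 10 mg/kg dose via femoral vein catheter, flushed with heparinized locking solution. Vehicle was 2% ethanol/saline or 30% DMSO/30% propylene glycol/20% PEG 3000/20% saline. Animals followed with serial blood sampling to 48 h.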

Rattus norvegicus [12] = experiment: Toxicity in Sprague-Dawley rat assessed as mortality at 10 mg/kg, iv; format: organism-based; set-up: dose 10 mg/kg, route intravenous; conditions: in vivo; procedure, shortened: as §5
Rattus norvegicus [13] = experiment: Toxicity in Sprague-Dawley rat assessed as mortality at 100 mg/kg, po; format: organism-based; set-up: dose 100 mg/kg, route oral; conditions: in vivo
Procedure, shortened: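 Observed during rat oral pharmacokinetic study (n=5). Overnight-fasted animals, water ad libitum, received 100 mg/kg by oral gavage. Vehicle was compound-dependent: 2% methanol (sonicated), 60:40 PEG 3000/water, or 10% vitamin E TPGS. Animals followed with sampling to 48 h.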

[14] = Apparent permeability of the compound from apical to basal side of human Caco2 cells at 50 umol/L after 2 hrs by UPLC/MS analysis; format: ADME, cell-based; conditions: Caco-2
Procedure, shortened: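 Caco-2 monolayers grown 7 days on Transwell inserts, washed with HBSS/HEPES pH 7.4. Compound at 50 µmol/L added apically or basolaterally, then 2 h at 37°C. Receiver side sampled and quantified by UPLC/MS. Papp = (dQ/dt)/(A×C0), triplicates.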

[15] = Cmax in rat at 10 mg/kg, iv; format: ADME, organism-based; set-up: dose 10 mg/kg, route intravenous; conditions: in vivo
Procedure, shortened: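 Rats (n=5) given 10 mg/kg IV via femoral vein catheter. Vehicle was 2% ethanol/saline or 30% DMSO/30% propylene glycol/20% PEG 3000/20% saline, depending on compound. Serial plasma sampled 0–48 h and assayed by LC-MS/MS after acetonitrile precipitation. Cmax read by visual inspection of the concentration–time curve.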

[16] = Volume of distribution in rat; format: ADME, organism-based; conditions: in vivo
Procedure, shortened: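 Plasma concentration–time data from rats (n=5) after IV 10 mg/kg or oral 100 mg/kg. Samples taken 0.25–48 h and measured by LC-MS/MS. Non-compartmental analysis; Vd calculated as AUMC0-∞ × dose divided by the square of AUC0-∞.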

[17] = Drug excretion in rat urine; format: ADME; conditions: read-out: Drug excretion

Row | Structure (SMILES) | fraction unbound at 4 h, 10 µM [2] | fraction unbound at 4 h, 10 µM [3] | MIC (Staphylococcus aureus) [µg/mL] | MIC (Streptococcus pyogenes) [µg/mL] | MIC (Streptococcus pneumoniae) [µg/mL] | MIC (Enterococcus faecalis) [µg/mL] | MIC (Bacillus subtilis) [µg/mL] | MIC (Bacillus anthracis) [µg/mL] | MIC (Escherichia coli) [µg/mL] | Cmax [4] [ng/mL] | AUC(0-inf) [5] [ng·h/mL] | half-life [6] [h] | clearance [7] [mL/min/kg] | Vd [8] [L/kg] | dose excreted [9] [%] | F (Rattus norvegicus [10]) [%] | IC50 (Vero) [µg/mL] | Activity (Rattus norvegicus [11]) | Activity (Rattus norvegicus [12]) | Activity (Rattus norvegicus [13]) | also measured
1 | CN1CCN(c2ccc(C3CC(c4ccc([N+](=O)[O-])o4)=NO3)cc2)C(=O)C1 (stereo not given) | 0.239 | 0.426 | 6.25 (≈ 16.9 µM) | 50 (≈ 135 µM) | 50 (≈ 135 µM) | 100 (≈ 270 µM) | 6.25 (≈ 16.9 µM) | 12.5 (≈ 33.8 µM) | 50 (≈ 135 µM) | 1190 | 960 | 0.61 | 194 | 3.1 | 0.68 | 58.3 | 20.3 (≈ 54.8 µM) | Toxic | Toxic | Non-toxic | solubility at 18 h [1]: 28.8 µg/mL (≈ 77.8 µM)
2 | O=[N+]([O-])c1ccc(C2=NOC(c3ccc(N4CCOCC4)cc3)C2)o1 (stereo not given) | 0.036 | 0.038 | 6.25 (≈ 18.2 µM) | 25 (≈ 72.8 µM) | 50 (≈ 146 µM) | > 200 | 12.5 (≈ 36.4 µM) | 12.5 (≈ 36.4 µM) | > 200 | 830 | 1630 | 2.39 | 108 | 35 | 0 | 100 | 2.9 (≈ 8.45 µM) | Non-toxic | Non-toxic | Non-toxic | Papp A→B at 2 h, 50 µM [14]: 17.2 ×10⁻⁶ cm/s
3 | CC(=O)NC[C@H]1CN(c2ccc(N3CCOCC3)c(F)c2)C(=O)O1 [LINEZOLID] | – | – | – | – | – | – | – | – | – | – | – | – | – | – | – | – | – | – | – | – | Cmax [15]: 15000 ng/mL; Vd [16]: 0.72 L/kg; dose excreted [17]: 73%
